Many of the other results were omitted from the sample, so hits are more common in it than they were.
XBP1 UPR activ: adaptive UPR (XBP1) activation | CHO-XBP1 luciferase reporter, IRE1-XBP1 UPR activation, luminescence; percent of tunicamycin response, DMSO as zero | activation, % at 20 µM | actives 0.33% (n = 330,000) | AID 463104;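 active = versus positive control, 20 µM dose yields 30% or more activation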
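Test system: CHO-XBP1 luciferase reporter cells | Buffer or medium: Serum-containing F12 medium, 10% FBS | Schedule: 6 h compound exposure at 37 °C, 5% CO2 | Detection: Steady-Glo luciferase glow luminescence, 10 min after reagent addition | Read-out basis: Activation, % of tunicamycin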
Beta2AR agonist: human beta-2 adrenergic receptor agonism by FAP | Am2.2-beta2AR cells, FAP receptor internalization, flow cytometry | response, % (test concentration not listed) | AID 504454 | actives 0.43% (n = 340,000) | P07550;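 active = response above a set limit, near 3 SD of response in nonfluorescent compounds, cut at about 42% in these data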
Target sequence (P07550 whole entry, looked up): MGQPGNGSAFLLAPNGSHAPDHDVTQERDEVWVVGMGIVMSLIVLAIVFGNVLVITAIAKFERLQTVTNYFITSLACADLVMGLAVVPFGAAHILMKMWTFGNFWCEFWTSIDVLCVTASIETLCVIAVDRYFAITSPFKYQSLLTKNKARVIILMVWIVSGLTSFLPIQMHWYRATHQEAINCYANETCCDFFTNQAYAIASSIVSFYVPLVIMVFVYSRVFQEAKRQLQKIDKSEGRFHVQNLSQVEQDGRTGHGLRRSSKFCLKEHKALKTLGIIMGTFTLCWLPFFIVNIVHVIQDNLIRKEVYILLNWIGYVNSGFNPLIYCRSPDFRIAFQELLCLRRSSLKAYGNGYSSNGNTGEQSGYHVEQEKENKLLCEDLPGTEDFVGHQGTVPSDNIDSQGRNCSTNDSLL
p-CIP stab down: p/CIP protein destabilization; decrease of EGFP signal, % at 10 µM; actives 0.01% (n = 290,000); Q05BA5; F442A p/CIP-EGFP cells, EGFP fluorescence, 16 h; AID 1984;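 active = EGFP signal decrease of at least 30% at 10 µM or well 3 SD below plate mean, unless failing retest; inactive = the rest, including hits failing retest or dose response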
CHOP inhibitor: blocks CHOP induction under ER stress; CHO-K1 CHOP-promoter luciferase, tunicamycin-induced, 15-18 h; inhibition, % at 10 µM; actives 3.8% (n = 220,000);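 active = compounds that reduced the stress-induced luciferase reporter signal by more than about 70% of percent inhibition, limit read from the data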
Dynein transport: blocks dynein driven cargo transport along microtubules. actives 0.47% (n = 220,000). 3617.4 mouse cells, GR-EGFP nuclear translocation imaging; test concentration mostly 20 µM; stimulated with dexamethasone, 1 µM; hits give low values. z-score, hits read low. AID 1381;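 active = plate z-score of nuclear minus cytoplasmic receptor signal below a set negative limit, without overly bright fluorescence or cell loss, cut at about -3.5 in these data, passing the limit was not always enough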;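 note: z-score of nuclear minus cytoplasmic ring GR-EGFP intensity difference per well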
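medium = tetracycline-free induction medium containing charcoal-stripped FBS | probe or stimulus = dexamethasone, 1.0 µM final | timing = 48 h induction, then 1 h compound, then 30 min agonist, 37 °C | detection = automated 10x imaging of fixed Hoechst-stained cells | read-out basis = nuclear versus cytoplasmic GR-EGFP signal, averaged per well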
CHOP UPR activ: activators of apoptotic arm of unfolded protein response (CHOP) | activation, % at 10 µM | CHO-CHOP luciferase reporter, UPR activation, luminescence; percent of tunicamycin response over DMSO baseline | actives 0.34% (n = 330,000) | AID 449763;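 active = at 10 µM dose, activation of 40% or more, normalized to positive control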
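measured by = luciferase luminescence | assay system = CHO-CHOP cells, stable luciferase reporter of PERK-eIF2a-CHOP signalling | amount = 500 reporter cells seeded per well | timing = 6 h compound exposure at 37 °C after overnight seeding | controls = positive tunicamycin 10 µg/mL, negative DMSO alone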
Large screens that a line does not name were inactive.

CCN(CC(=O)Nc1c(F)cccc1F)C(=O)C1(c2ccccc2)CC1	none (no result: CHOP inhibitor, Dynein transport)
Cc1ccc(NC(=S)Nc2cc(-c3ccccc3)[nH]n2)cc1Cl	CHOP inhibitor 84
O=C(NC(=S)Nn1cnc2c(cnn2-c2ccccc2)c1=O)c1ccc(Oc2ccccc2)cc1	CHOP inhibitor 73
CCN(CC(=O)NC1CCS(=O)(=O)C1)S(=O)(=O)c1cc([N+](=O)[O-])ccc1C (stereo unspecified)	none (no result: p-CIP stab down, CHOP inhibitor, Dynein transport)
CC1(C)CSC(=NCc2ccccc2)N1C(=O)c1cccc([N+](=O)[O-])c1	none
CC(=O)Nc1ccc(-c2cc(-c3ccccc3)nc(-c3ccccc3)n2)cc1	none
COc1ccc(S(=O)(=O)N2CCC(c3cc(-c4cccc5ccccc45)n[nH]3)CC2)cc1	CHOP inhibitor 84
CCCOC(=O)c1cc(-c2ccc(/C=C3/C(=O)N(C)C(=O)C(C#N)=C3C)o2)ccc1Cl	Dynein transport -3.7 (no result: p-CIP stab down, CHOP inhibitor)
Cc1sc2ncnc(SCC(=O)N3c4ccccc4Sc4ccc(Cl)cc43)c2c1C	none
O=C(/C=C/c1cc([N+](=O)[O-])ccc1OC(F)F)Nc1ccc(OC(F)F)cc1	none
O=C(NCCc1ccccc1)C(=O)Nc1ccc([N+](=O)[O-])cc1	none
CC(C)Nc1nc(Oc2ccc(Cl)cc2)cc(C(F)(F)F)n1	CHOP inhibitor 74
COc1ccc(Nc2nnc(SCC(=O)Nc3cc(C)on3)s2)cc1	CHOP inhibitor 85 (no result: XBP1 UPR activ, CHOP UPR activ)
O=C(Cc1cccc(NC(=O)C2CCN(C(=O)C3CCC3)CC2)c1)Nc1cccc(C(=O)N2CCOCC2)c1	none (no result: XBP1 UPR activ, p-CIP stab down, CHOP inhibitor, Dynein transport, CHOP UPR activ)
COC(=O)c1cc2ccc(OC)c(OC)c2c(=O)s1	Beta2AR agonist 50
Cc1sc2nc(N3CCOCC3)[nH]c(=O)c2c1-c1ccccc1	none
NC(=O)c1ccc2c(=O)n3c(-c4cc(Cl)c(N)c(Cl)c4)csc3nc2c1	CHOP inhibitor 88
O=C(O)CCCCCC[C@H]1C(=O)NC(=O)N1CC[C@@H](O)C1CCCCC1	none (no result: XBP1 UPR activ, Beta2AR agonist, p-CIP stab down, Dynein transport, CHOP UPR activ)
Cc1cc(O)c(C(=O)/C=C/c2ccc(Cl)cc2)c(=O)o1	none (no result: CHOP inhibitor, Dynein transport)
CCC(CC)C(=O)c1c[nH]c(C(=O)N2CCN(c3ccccc3)CC2)c1	none
CCc1ccc(N2CC(C(=O)N/N=C/c3cccc([N+](=O)[O-])c3)CC2=O)cc1 (stereo unspecified)	CHOP inhibitor 83
COc1cc(/C=C/c2ccc3cccc(OC)c3n2)c(O)c([N+](=O)[O-])c1	CHOP inhibitor 93.8
FC(F)(F)c1cc(-c2ccccc2)nc(N2CCOCC2)n1	CHOP inhibitor 90
CCCC(C(=O)NC1CCCC1)N(C(=O)c1snc(C(N)=O)c1N)c1ccc(F)cc1 (stereo unspecified)	none (no result: CHOP inhibitor, Dynein transport)
NC(=O)CSc1nnc(CSc2ncccn2)n1-c1ccccc1	none
CCOC(=O)c1nnn(-c2nc(N3CCCC3)nc(N3CCCC3)n2)c1-c1ccccc1	CHOP inhibitor 89.3
CC(C)NC(=S)N/N=C/c1cc(Br)ccc1O	CHOP inhibitor 77
CC1CCN(CC(=O)N2c3ccccc3CC2C)CC1 (stereo unspecified)	none
CCCCC1C(=O)N(c2ccccc2)N(c2ccc(O)cc2)C1=O (stereo unspecified)	Beta2AR agonist 60.8 (no result: p-CIP stab down, CHOP inhibitor, Dynein transport)
N=C1/C(=C/c2coc3ccccc3c2=O)C(=O)N=C2SC(c3ccco3)=NN12	none
CCN(CC(=O)N1CCN(Cc2ccccc2)CC1)S(=O)(=O)c1ccc(F)cc1	none (no result: CHOP inhibitor, Dynein transport)
CCn1nc(NC(=O)c2ccncc2)c2cc3ccccc3nc21	none
CCCCCn1c(SCc2cccc(C)c2)nc2c1c(=O)[nH]c(=O)n2C	CHOP inhibitor 92
CCCCn1c(=O)[nH]c(=O)c2c1nc(-c1ccc(OC)c(Br)c1)n2CC(C)C	none (no result: CHOP inhibitor, Dynein transport)
O=C(Nc1cccc(C(=O)N2CCCC2)c1)C1CCCCC1	none (no result: XBP1 UPR activ, p-CIP stab down, CHOP inhibitor, Dynein transport, CHOP UPR activ)
O=C(CSc1ccc2nnc(-c3cccnc3)n2n1)N1CCc2ccccc21	none (no result: XBP1 UPR activ, Beta2AR agonist, CHOP inhibitor, Dynein transport, CHOP UPR activ)
Cc1cc(C)c(S(=O)(=O)/N=C2/C=C(Sc3ncn[nH]3)C(=O)c3ccccc32)cc1C	Beta2AR agonist 48.7, CHOP inhibitor 108.7, Dynein transport -6.64 (no result: XBP1 UPR activ, CHOP UPR activ)
O=C(COc1ccc(Cl)cc1Cl)N/N=C/c1cccnc1	none (no result: CHOP inhibitor, Dynein transport)
C#CCOC(=O)CCCC(=O)NCCCCCCCC	none
Cc1ccc(S(=O)(=O)Nc2ccc(NC(=O)CN3CCCCC3)c(Cl)c2)cc1	CHOP inhibitor 95
CC1C(=O)CC(c2ccccc2)N(C)C1c1ccccc1 (stereo unspecified)	CHOP inhibitor 79
Cc1cc(/C([O-])=C(/C(=S)Nc2ccc(F)cc2)[n+]2ccccc2)c(C)n1Cc1ccccc1Cl	none
O=C(COC(=O)/C=C/c1ccc(Cl)cc1)NCCC1=CCCCC1	CHOP inhibitor 77.8
CCc1ccc(OCC(O)CN2CCC(CN3C(=O)c4cccc5cccc(c45)C3=O)CC2)cc1 (stereo unspecified)	CHOP inhibitor 93.7
FC(F)(F)c1cc(-c2ccccc2)nc(N2CCCCC2)n1	none
CCCN1CCc2c(sc(NC(=O)c3ccc(S(=O)(=O)N(C)c4ccccc4)cc3)c2C(=O)NC)C1	none (no result: CHOP inhibitor, Dynein transport)
Cc1ccc(C(=O)OCC(=O)Nc2sc3c(c2C#N)CCC3)cc1	none
O=C(Nc1cc(Cl)ccc1-n1cncn1)c1cc(F)c(F)c(F)c1F	none (no result: p-CIP stab down, CHOP inhibitor, Dynein transport)
COc1ccc(C2C(C(N)=O)=C(C)Nc3nc(CCCO)nn32)cc1OC (stereo unspecified)	none (no result: CHOP inhibitor, Dynein transport)
CC(C)(C)C(=O)Nc1cc2nn(-c3ccccc3)nc2cc1Cl	CHOP inhibitor 80 (no result: XBP1 UPR activ, CHOP UPR activ)
Cc1nc2scc(-c3ccc(C(C)(C)C)cc3)c2c(=O)n1N	CHOP inhibitor 76
COc1cccc(C(=O)n2c(SC)nc3cc4c(cc32)OCCO4)c1	none
COC(=O)c1ccccc1NC(=O)c1sc(=S)n(C)c1N	CHOP inhibitor 82
Cn1c(SCC(=O)Nc2ccc3c(c2)oc2ccccc23)nnc1-c1ccccc1	CHOP inhibitor 88
CCC(=O)c1ccc2c(c1)OCCO2	none
Cc1ccc(-c2cc(C(=O)O)c3cc(Br)ccc3n2)o1	none
Cc1ccc(O)c(NC(=O)CSc2ccc(Cl)cc2)c1	none
COCCn1c(=NC(=O)CN2C(=O)CCC2=O)sc2cc(S(N)(=O)=O)ccc21	none
Cc1ccc2oc(=O)c3cnn(CC(=O)Nc4cc(-c5cccc(F)c5)no4)c3c2c1	CHOP inhibitor 96
COc1ccc(/C=N/Nc2nccnc2Cl)cc1	CHOP inhibitor 71.5
Cc1ccccc1N=Cc1cc2c(cc1O)OC(N)=C(C#N)C2c1ccccc1 (stereo unspecified)	CHOP inhibitor 89
Cc1ccc(S(=O)(=O)NCc2c(-c3ccccc3)c3cc(Cl)ccc3[nH]c2=O)cc1	CHOP inhibitor 103
Cc1cccc(OCc2nnc(SCC(=O)NC3CCCCC3)n2C)c1	none (no result: CHOP inhibitor, Dynein transport)
COCCNC(=O)CSc1nc2cc(OC)c(OC)cc2c(=O)n1Cc1ccc(OC)cc1	none

Assay outcomes as filed in PubChem.
